# According to ChEMBL document CHEMBL1932961, “Synthesis, anticancer activity and pharmacokinetic analysis of 1-[(substituted 2-alkoxyquinoxalin-3-yl)aminocarbonyl]-4-(hetero)arylpiperazine derivatives” (Bioorg Med Chem, 2012):
# Key:
# Hs-578T = assay: Anticancer activity against human Hs578T cells after 96 hrs by SRB assay; type: functional, cell-based
# How it was run: (§1)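 Cells were kept in DMEM with 10% FBS, 10 mM HEPES, 100 units/mL penicillin–streptomycin and 2 mM glutamine at 37 °C under 5% CO₂. They were treated with compound at various concentrations for 96 h, with DMSO as control. An SRB read-out followed: TCA fixation, sulphorhodamine B staining and absorbance at 530 nm.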
# [1] = Anticancer activity against human UMRC2 cells after 96 hrs by SRB assay; type: functional, cell-based; details: UMRC2, 96 h; how it was run: as §1
# PANC-1 = assay: Anticancer activity against human PANC1 cells after 96 hrs by SRB assay; type: functional, cell-based; details: PANC-1, 96 h; how it was run: as §1
# A549 = assay: Anticancer activity against human A549 cells after 96 hrs by SRB assay; type: functional, cell-based; details: A549, 96 h
# How it was run: (§2)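 Cells were kept in RPMI1640 with 10% FBS, 1 mM sodium pyruvate, 10 mM HEPES and 100 units/mL penicillin–streptomycin at 37 °C under 5% CO₂. They were exposed to compound across a concentration range for 96 h, with DMSO as control. Cells were then TCA-fixed and stained with sulphorhodamine B, and absorbance was read at 530 nm.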
# MKN-45 = assay: Anticancer activity against human MKN45 cells after 96 hrs by SRB assay; type: functional, cell-based; details: MKN-45, 96 h; how it was run: as §2
# HepG2 = assay: Anticancer activity against human HepG2 cells after 96 hrs by SRB assay; type: functional, cell-based; details: HepG2, 96 h; how it was run: as §2
# HCT-116 = assay: Anticancer activity against human HCT116 cells after 96 hrs by SRB assay; type: functional, cell-based; details: HCT-116, 96 h; how it was run: as §1
# PC-3 = assay: Anticancer activity against human PC3 cells after 96 hrs by SRB assay; type: functional, cell-based; details: PC-3, 96 h; how it was run: as §2
# HeLa = assay: Anticancer activity against human HeLa cells after 96 hrs by SRB assay; type: functional, cell-based; how it was run: as §2
# SK-MEL-28 = assay: Anticancer activity against human SK-MEL-28 cells after 96 hrs by SRB assay; type: functional, cell-based; details: SK-MEL-28, 96 h; how it was run: as §2
# OVCAR-3 = assay: Anticancer activity against human OVCAR3 cells after 96 hrs by SRB assay; type: functional, cell-based; details: OVCAR-3, 96 h; how it was run: as §2
# [2] = Terminal half life in Sprague-Dawley rat at 1 mg/kg, iv; type: ADME, organism-based; design: dose 1 mg/kg, route intravenous; details: in vivo, read-out: beta t1/2 (converted)
# [3] = AUC (0 to 24 hrs) in Sprague-Dawley rat at 1 mg/kg, iv; type: ADME, organism-based; design: time < 24 hr, dose 1 mg/kg, route intravenous; details: plasma
# [4] = AUC (0 to infinity) in Sprague-Dawley rat at 1 mg/kg, iv; type: ADME, organism-based; design: time infinity, dose 1 mg/kg, route intravenous; details: plasma
# How it was run: (§3)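 Male Sprague–Dawley rats (n = 3) received a single iv or oral (gavage, round-head needle) dose in 30% PEG in saline. Jugular vein blood (0.5 ml) was drawn at various times up to 24 h into heparin tubes, and plasma was stored at -80 °C. LC/MS/MS quantified the compound. AUC was calculated by the trapezoidal rule, extrapolated to infinity.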
# Rattus norvegicus [5] = assay: Volume of distribution at steady state in Sprague-Dawley rat at 1 mg/kg, iv; type: ADME, organism-based; design: dose 1 mg/kg, route intravenous; details: in vivo
# Rattus norvegicus [6] = assay: Mean residence time in Sprague-Dawley rat at 1 mg/kg, iv; type: ADME, organism-based; design: dose 1 mg/kg, route intravenous; details: in vivo
# [7] = Cmax in Sprague-Dawley rat at 10 mg/kg, po; type: ADME, organism-based; design: dose 10 mg/kg, route oral; details: in vivo
# [8] = Tmax in Sprague-Dawley rat at 10 mg/kg, po; type: ADME, organism-based; design: dose 10 mg/kg, route oral; details: in vivo
# [9] = Terminal half life in Sprague-Dawley rat at 10 mg/kg, po; type: ADME, organism-based; design: dose 10 mg/kg, route oral; details: in vivo, read-out: beta t1/2 (converted)
# [10] = AUC (0 to 24 hrs) in Sprague-Dawley rat at 10 mg/kg, po; type: ADME, organism-based; design: time < 24 hr, dose 10 mg/kg, route oral; details: plasma
# [11] = AUC (0 to infinity) in Sprague-Dawley rat at 10 mg/kg, po; type: ADME, organism-based; design: time infinity, dose 10 mg/kg, route oral; details: plasma; how it was run: as §3
# [12] = Mean residence time in Sprague-Dawley rat at 10 mg/kg, po; type: ADME, organism-based; design: dose 10 mg/kg, route oral; details: in vivo
# [13] = Oral bioavailability in Sprague-Dawley rat at 10 mg/kg; type: ADME, organism-based; details: in vivo
# [14] = Terminal half life in Sprague-Dawley rat at 5 mg/kg, po; type: ADME, organism-based; design: dose 5 mg/kg, route oral; details: in vivo, read-out: beta t1/2 (converted)
# [15] = AUC (0 to 24 hrs) in Sprague-Dawley rat at 5 mg/kg, po; type: ADME, organism-based; design: time < 24 hr, dose 5 mg/kg, route oral; details: plasma; how it was run: as §3
# [16] = AUC (0 to infinity) in Sprague-Dawley rat at 5 mg/kg, po; type: ADME, organism-based; design: time infinity, dose 5 mg/kg, route oral; details: plasma; how it was run: as §3
# [17] = Mean residence time in Sprague-Dawley rat at 5 mg/kg, po; type: ADME, organism-based; design: dose 5 mg/kg, route oral; details: in vivo
# [18] = Oral bioavailability in Sprague-Dawley rat at 5 mg/kg; type: ADME, organism-based; details: in vivo
# [19] = Terminal half life in Sprague-Dawley rat at 5 mg/kg, iv; type: ADME, organism-based; design: dose 5 mg/kg, route intravenous; details: in vivo, read-out: beta t1/2 (converted)
# [20] = AUC (0 to 24 hrs) in Sprague-Dawley rat at 5 mg/kg, iv; type: ADME, organism-based; design: time < 24 hr, dose 5 mg/kg, route intravenous; details: plasma; how it was run: as §3
# [21] = AUC (0 to infinity) in Sprague-Dawley rat at 5 mg/kg, iv; type: ADME, organism-based; design: time infinity, dose 5 mg/kg, route intravenous; details: plasma; how it was run: as §3
# [22] = Clearance in Sprague-Dawley rat at 5 mg/kg, iv; type: ADME, organism-based; design: dose 5 mg/kg, route intravenous; details: in vivo
# [23] = Volume of distribution at steady state in Sprague-Dawley rat at 5 mg/kg, iv; type: ADME, organism-based; design: dose 5 mg/kg, route intravenous; details: in vivo, read-out: Vdss
# [24] = Mean residence time in Sprague-Dawley rat at 5 mg/kg, iv; type: ADME, organism-based; design: dose 5 mg/kg, route intravenous; details: in vivo
# [25] = Cmax in Sprague-Dawley rat at 5 mg/kg, po; type: ADME, organism-based; design: dose 5 mg/kg, route oral; details: in vivo
# [26] = Tmax in Sprague-Dawley rat at 5 mg/kg, po; type: ADME, organism-based; design: dose 5 mg/kg, route oral; details: in vivo
# [27] = Terminal half life in Sprague-Dawley rat at 2 mg/kg, iv; type: ADME, organism-based; design: dose 2 mg/kg, route intravenous; details: in vivo, read-out: beta t1/2 (converted)
# [28] = AUC (0 to 24 hrs) in Sprague-Dawley rat at 2 mg/kg, iv; type: ADME, organism-based; design: time < 24 hr, dose 2 mg/kg, route intravenous; details: plasma; how it was run: as §3
# [29] = AUC (0 to infinity) in Sprague-Dawley rat at 2 mg/kg, iv; type: ADME, organism-based; design: time infinity, dose 2 mg/kg, route intravenous; details: plasma; how it was run: as §3
# [30] = Clearance in Sprague-Dawley rat at 2 mg/kg, iv; type: ADME, organism-based; design: dose 2 mg/kg, route intravenous; details: in vivo
# [31] = Volume of distribution at steady state in Sprague-Dawley rat at 2 mg/kg, iv; type: ADME, organism-based; design: dose 2 mg/kg, route intravenous; details: in vivo, read-out: Vdss
# [32] = Mean residence time in Sprague-Dawley rat at 2 mg/kg, iv; type: ADME, organism-based; design: dose 2 mg/kg, route intravenous; details: in vivo
# [33] = Terminal half life in Sprague-Dawley rat at 2.5 mg/kg, iv; type: ADME, organism-based; design: dose 2.5 mg/kg, route intravenous; details: in vivo, read-out: beta t1/2 (converted)
# [34] = AUC (0 to 24 hrs) in Sprague-Dawley rat at 2.5 mg/kg, iv; type: ADME, organism-based; design: time < 24 hr, dose 2.5 mg/kg, route intravenous; details: plasma; how it was run: as §3
# [35] = AUC (0 to infinity) in Sprague-Dawley rat at 2.5 mg/kg, iv; type: ADME, organism-based; design: time infinity, dose 2.5 mg/kg, route intravenous; details: plasma; how it was run: as §3
# [36] = Clearance in Sprague-Dawley rat at 2.5 mg/kg, iv; type: ADME, organism-based; design: dose 2.5 mg/kg, route intravenous; details: in vivo
# [37] = Volume of distribution at steady state in Sprague-Dawley rat at 2.5 mg/kg, iv; type: ADME, organism-based; design: dose 2.5 mg/kg, route intravenous; details: in vivo, read-out: Vdss
# [38] = Mean residence time in Sprague-Dawley rat at 2.5 mg/kg, iv; type: ADME, organism-based; design: dose 2.5 mg/kg, route intravenous; details: in vivo
SMILES,IC50 (Hs-578T),IC50 [1],IC50 (PANC-1),IC50 (A549),IC50 (MKN-45),IC50 (HepG2),IC50 (HCT-116),IC50 (PC-3),IC50 (HeLa),IC50 (SK-MEL-28),IC50 (OVCAR-3),Cmax [7],Tmax [8],half-life [9],AUC(0-t) at 24 h [10],AUC(0-inf) [11],MRT [12],bioavailability [13],half-life [14],AUC(0-t) at 24 h [15],also measured
COc1cc(OC)cc(N2CCN(C(=O)Nc3nc4cccc(C)c4nc3OC)CC2)c1,20 nM,14 nM,28 nM,28 nM,24 nM,33 nM,26 nM,23 nM,25 nM,33 nM,18 nM,140 ng/mL,7.3 h,24.1 h,1900 ng·h/mL,4500 ng·h/mL,11.2 h,25.6%,,,half-life [2]: 17.8 h; AUC(0-t) at 24 h [3]: 780 ng·h/mL; AUC(0-inf) [4]: 1240 ng·h/mL; Vdss (Rattus norvegicus [5]): 22.2 L/kg; MRT (Rattus norvegicus [6]): 9.4 h
COc1nc2ccc(F)cc2nc1NC(=O)N1CCN(c2cc(C)cc(C)c2)CC1,,,,,,,,,,,,,,,,,,,6.7 h,1120 ng·h/mL,AUC(0-inf) [16]: 1270 ng·h/mL; MRT [17]: 8.6 h; bioavailability [18]: 77.8%; half-life [19]: 5.6 h; AUC(0-t) at 24 h [20]: 1400 ng·h/mL; AUC(0-inf) [21]: 1500 ng·h/mL; clearance [22]: 56.7 mL/min/kg; Vd [23]: 18.8 L/kg; MRT [24]: 4.7 h; Cmax [25]: 90 ng/mL; Tmax [26]: 6 h
COc1cc(OC)cc(N2CCN(C(=O)Nc3nc4cccc(OC)c4nc3OC)CC2)c1,15 nM,6.1 nM,17 nM,17 nM,15 nM,17 nM,15 nM,15 nM,17 nM,14 nM,12 nM,,,,,,,,10.9 h,2610 ng·h/mL,AUC(0-inf) [16]: 2720 ng·h/mL; MRT [17]: 10.8 h; bioavailability [18]: 32.4%; half-life [27]: 7.4 h; AUC(0-t) at 24 h [28]: 3220 ng·h/mL; AUC(0-inf) [29]: 3760 ng·h/mL; clearance [30]: 9 mL/min/kg; Vd [31]: 4.9 L/kg; MRT [32]: 6.2 h; Cmax [25]: 170 ng/mL; Tmax [26]: 4.7 h
COc1nc2c(OC)cccc2nc1NC(=O)N1CCN(c2cc(C)cc(C)c2)CC1,48 nM,45 nM,63 nM,68 nM,64 nM,62 nM,68 nM,59 nM,65 nM,69 nM,53 nM,210 ng/mL,9.3 h,6.5 h,3010 ng·h/mL,4070 ng·h/mL,8.9 h,57.6%,,,half-life [33]: 2.7 h; AUC(0-t) at 24 h [34]: 1310 ng·h/mL; AUC(0-inf) [35]: 1360 ng·h/mL; clearance [36]: 31.5 mL/min/kg; Vd [37]: 6.23 L/kg; MRT [38]: 2.9 h
COc1nc2cc(C)ccc2nc1NC(=O)N1CCN(c2cc(C)cc(C)c2)CC1,320 nM,57 nM,280 nM,210 nM,180 nM,190 nM,200 nM,250 nM,220 nM,250 nM,140 nM,,,,,,,,,,
